Source: ChEMBL document CHEMBL4261566, “New application of tiplaxtinin as an effective FtsZ-targeting chemotype for an antimicrobial study” (2017)
Converted amounts (≈) assume the structure as drawn. The source made the active and inactive calls. No cut-off for these calls is given here.

How the values were obtained:
[1] = system: Staphylococcus aureus; assay: Antibacterial activity against methicillin-resistant Staphylococcus aureus USA300 417 after 18 hrs by broth microdilution method; format: functional; details: USA300 417, 18 h
[2] = target: T1, Cell division protein FtsZ (Staphylococcus aureus) (UniProt P0A031); assay: Induction of recombinant Staphylococcus aureus FtsZ polymerization assessed as increase in size of polymers at 4 ug/ml preincubated for 10 mins followed by GTP addition and measured after 15 mins by transmission electron microscopic method
T1 sequence (whole entry): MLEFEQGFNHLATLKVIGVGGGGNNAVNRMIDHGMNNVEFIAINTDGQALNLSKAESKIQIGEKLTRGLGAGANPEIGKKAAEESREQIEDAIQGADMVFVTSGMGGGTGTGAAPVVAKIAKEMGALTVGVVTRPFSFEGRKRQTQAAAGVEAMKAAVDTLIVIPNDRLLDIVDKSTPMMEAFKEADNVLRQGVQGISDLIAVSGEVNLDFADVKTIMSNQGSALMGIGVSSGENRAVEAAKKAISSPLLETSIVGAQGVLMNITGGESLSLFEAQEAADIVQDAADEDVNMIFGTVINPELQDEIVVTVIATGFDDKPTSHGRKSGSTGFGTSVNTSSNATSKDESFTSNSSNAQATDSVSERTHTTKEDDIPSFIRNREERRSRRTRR

[3] = system: Staphylococcus aureus; assay: Antibacterial activity against methicillin-resistant Staphylococcus aureus ATCC BAA-1720 after 18 hrs by broth microdilution method; format: functional; details: ATCC BAA-1720, 18 h
[4] = system: Staphylococcus aureus; assay: Antibacterial activity against methicillin-resistant Staphylococcus aureus ATCC 33591 after 18 hrs by broth microdilution method; format: functional; details: ATCC 33591, 18 h
[5] = system: Bacillus subtilis; assay: Bactericidal activity against Bacillus subtilis 168 assessed as reduction in bacterial load at MIC to 4 times MIC after 24 hrs relative to control; format: functional, subsp. subtilis str. 168
Method in brief: (§1)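 Time-kill assay: a growing culture (S. aureus ATCC 29213 or B. subtilis 168) was exposed at time zero to 1×, 2× and 4× the MIC. Viable cell numbers were followed over 24 h, and the log reduction in viable count was recorded.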

[6] = system: Staphylococcus epidermidis; assay: Antibacterial activity against Staphylococcus epidermidis ATCC 12228 after 18 hrs by broth microdilution method; format: functional; details: ATCC 12228, 18 h
[7] = system: Bacteria; assay: Induction of bacterial GFP-fused FtsZ polymerization expressed in Bacillus subtilis 168 assessed as misformation of Z-ring at 2 ug/ml after 4 hrs by fluorescence microscopic method
Method in brief: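 B. subtilis 168 carrying a GFP–FtsZ construct was treated with compound or with DMSO as control. Z-ring formation was then examined by fluorescence microscopy.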

[8] = system: Staphylococcus aureus; assay: Antibacterial activity against methicillin-resistant Staphylococcus aureus USA300 2690 after 18 hrs by broth microdilution method; format: functional; details: USA300 2690, 18 h
[9] = system: Escherichia coli; assay: Antibacterial activity against Escherichia coli ATCC 25922 after 18 hrs by broth microdilution method; format: functional; details: ATCC 25922, 18 h
[10] = target: T1, Cell division protein FtsZ (Staphylococcus aureus); assay: Induction of recombinant Staphylococcus aureus FtsZ polymerization by 90degree light scattering-based fluorescence spectrometric analysis
Method in brief: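 S. aureus FtsZ was cloned, overexpressed and purified. Polymerization was followed over time by 90° light scattering in a thermostatically controlled fluorescence spectrometer, […] change at 600 nm. Compound was tested at 2 to 8 μg mL–1 against a no-compound profile. Methicillin served as the non-FtsZ-targeting control antibiotic.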

[11] = system: Staphylococcus aureus; assay: Antibacterial activity against methicillin-resistant Staphylococcus aureus ATCC BAA-1747 after 18 hrs by broth microdilution method; format: functional; details: ATCC BAA-1747, 18 h
[12] = system: Klebsiella pneumoniae; assay: Antibacterial activity against Klebsiella pneumoniae ATCC BAA-1144 after 18 hrs by broth microdilution method; format: functional; details: ATCC BAA-1144, 18 h
[13] = system: Staphylococcus aureus; assay: Bactericidal activity against Staphylococcus aureus ATCC 29213 assessed as reduction in bacterial load at MIC to 4 times MIC after 24 hrs relative to control; format: functional; method in brief: as §1
[14] = system: Enterococcus faecium; assay: Antibacterial activity against vancomycin-resistant Enterococcus faecium ATCC 700221 after 18 hrs by broth microdilution method; format: functional; details: ATCC 700221, 18 h
[15] = system: Staphylococcus aureus; assay: Antibacterial activity against Staphylococcus aureus ATCC 29213 after 18 hrs by broth microdilution method; format: functional; details: ATCC 29213, 18 h
[16] = target: T2, Cell division protein FtsZ (Bacillus subtilis (strain 168)) (UniProt P17865); assay: Inhibition of cell division function of FtsZ in Bacillus subtilis 168 assessed as increase in cell length at 2 ug/ml after 5 hrs by phase contrast light microscopic method; details: Bacillus subtilis subsp. subtilis str. 168
T2 sequence (whole entry): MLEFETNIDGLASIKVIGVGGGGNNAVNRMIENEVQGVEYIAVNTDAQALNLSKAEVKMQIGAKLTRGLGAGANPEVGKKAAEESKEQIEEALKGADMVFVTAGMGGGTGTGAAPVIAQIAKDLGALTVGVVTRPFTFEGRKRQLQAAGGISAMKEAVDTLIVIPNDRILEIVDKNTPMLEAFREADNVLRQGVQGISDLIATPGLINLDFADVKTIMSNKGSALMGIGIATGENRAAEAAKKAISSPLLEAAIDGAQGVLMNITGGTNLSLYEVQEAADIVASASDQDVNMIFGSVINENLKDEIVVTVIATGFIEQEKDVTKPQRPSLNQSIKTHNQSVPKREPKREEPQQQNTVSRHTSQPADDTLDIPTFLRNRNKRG
Method in brief: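 B. subtilis 168 cells were grown with or without 2 μg mL–1 compound. Cell morphology, including filamentation, was then examined by microscopy.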

[17] = system: Staphylococcus aureus; assay: Antibacterial activity against methicillin-resistant Staphylococcus aureus ATCC BAA-41 after 18 hrs by broth microdilution method; format: functional; details: ATCC BAA-41, 18 h
[18] = target: T1, Cell division protein FtsZ (Staphylococcus aureus); assay: Induction of recombinant Staphylococcus aureus FtsZ polymerization assessed as increase in bundling of protein protofilaments at 4 ug/ml preincubated for 10 mins followed by GTP addition and measured after 15 mins by transmission electron microscopic method
[19] = system: Staphylococcus aureus; assay: Antibacterial activity against methicillin-resistant Staphylococcus aureus ATCC 33592 after 18 hrs by broth microdilution method; format: functional; details: ATCC 33592, 18 h
[20] = system: Enterococcus faecium; assay: Antibacterial activity against Enterococcus faecium ATCC 49624 after 18 hrs by broth microdilution method; format: functional; details: ATCC 49624, 18 h
[21] = system: Pseudomonas aeruginosa; assay: Antibacterial activity against Pseudomonas aeruginosa ATCC BAA-2108 after 18 hrs by broth microdilution method; format: functional; details: ATCC BAA-2108, 18 h
[22] = system: Staphylococcus aureus; assay: Antibacterial activity against Staphylococcus aureus ATCC 29247 after 18 hrs by broth microdilution method; format: functional; details: ATCC 29247, 18 h
[23] = target: T1, Cell division protein FtsZ (Staphylococcus aureus); assay: Inhibition of recombinant Staphylococcus aureus FtsZ GTPase activity preincubated for 10 mins followed by GTP addition and measured after 30 mins
[24] = system: Bacillus subtilis; assay: Antibacterial activity against Bacillus subtilis 168 after 18 hrs by broth microdilution method; format: functional; details: subsp. subtilis str. 168, 18 h
[25] = system: Enterococcus faecalis; assay: Antibacterial activity against Enterococcus faecalis ATCC 29212 after 18 hrs by broth microdilution method; format: functional; details: ATCC 29212, 18 h
[26] = system: Staphylococcus aureus; assay: Antibacterial activity against methicillin-resistant Staphylococcus aureus ATCC BAA-1717 after 18 hrs by broth microdilution method; format: functional; details: ATCC BAA-1717, 18 h
[27] = system: Staphylococcus aureus; assay: Antibacterial activity against methicillin-resistant Staphylococcus aureus ATCC 43300 after 18 hrs by broth microdilution method; format: functional; details: ATCC 43300, 18 h
[28] = target: T1, Cell division protein FtsZ (Staphylococcus aureus); assay: Induction of recombinant Staphylococcus aureus FtsZ polymerization at 10 ug/ml by 90degree light scattering-based fluorescence spectrometric analysis
Method in brief: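 Recombinant S. aureus FtsZ cloned, overexpressed and purified. Polymerization followed over time by 90° light scattering in a thermostatically controlled fluorescence spectrometer, read as absorbance at 600 nm. Profiles recorded with and without compound. Methicillin served as the non-FtsZ-targeting control antibiotic.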

SMILES | MIC90 [1] | MIC90 [3] | MIC90 [4] | MIC90 [6] | MIC90 [8] | MIC90 [9] | MIC90 [11] | MIC90 [12] | MIC90 [14] | MIC90 [15] | MIC90 [17] | MIC90 [19] | MIC90 [20] | MIC90 [21] | MIC90 [22] | MIC90 [24] | MIC90 [25] | MIC90 [26] | MIC90 [27] | further results
O=C(O)C(=O)c1cn(Cc2ccccc2)c2ccc(-c3ccc(OC(F)(F)F)cc3)cc12 [TIPLASININ] | 2 µg/mL (≈ 4.55 µM) | 4 µg/mL (≈ 9.1 µM) | 4 µg/mL (≈ 9.1 µM) | 2 µg/mL (≈ 4.55 µM) | 2 µg/mL (≈ 4.55 µM) | > 48 µg/mL | 4 µg/mL (≈ 9.1 µM) | > 48 µg/mL | 4 µg/mL (≈ 9.1 µM) | 2 µg/mL (≈ 4.55 µM) | 4 µg/mL (≈ 9.1 µM) | 4 µg/mL (≈ 9.1 µM) | 4 µg/mL (≈ 9.1 µM) | > 48 µg/mL | 2 µg/mL (≈ 4.55 µM) | 2 µg/mL (≈ 4.55 µM) | 4 µg/mL (≈ 9.1 µM) | 4 µg/mL (≈ 9.1 µM) | 4 µg/mL (≈ 9.1 µM) | Activity [2]: Active; Activity [5]: >3 deltalog10CFU/ml; Activity [7]: Active; Activity [10]: Dose-dependent effect; Activity [13]: >3 deltalog10CFU/ml; inhibition [16]: Active; Activity [18]: Active; inhibition [23]: Dose-dependent effect
CN[C@H](CC(C)C)C(=O)N[C@H]1C(=O)N[C@@H](CC(N)=O)C(=O)N[C@H]2C(=O)N[C@H]3C(=O)N[C@H](C(=O)N[C@H](C(=O)O)c4cc(O)cc(O)c4-c4cc3ccc4O)[C@H](O)c3ccc(c(Cl)c3)Oc3cc2cc(c3O[C@@H]2O[C@H](CO)[C@@H](O)[C@H](O)[C@H]2O[C@H]2C[C@](C)(N)[C@H](O)[C@H](C)O2)Oc2ccc(cc2Cl)[C@H]1O [VANCOMYCIN] | – | – | – | – | – | – | – | – | > 96 µg/mL | – | – | – | – | – | – | – | – | – | – | –
COc1cccc(OC)c1C(=O)N[C@@H]1C(=O)N2[C@@H]1SC(C)(C)[C@@H]2C(=O)O [METHICILLIN] | 512 µg/mL (≈ 1350 µM) | 1020 µg/mL (≈ 2690 µM) | 1020 µg/mL (≈ 2690 µM) | 0.75 µg/mL (≈ 1.97 µM) | 256 µg/mL (≈ 673 µM) | 3 µg/mL (≈ 7.89 µM) | 256 µg/mL (≈ 673 µM) | > 256 µg/mL | 1.5 µg/mL (≈ 3.94 µM) | < 1 µg/mL | 1020 µg/mL (≈ 2690 µM) | 512 µg/mL (≈ 1350 µM) | 1.5 µg/mL (≈ 3.94 µM) | > 256 µg/mL | 6 µg/mL (≈ 15.8 µM) | < 1 µg/mL | 0.75 µg/mL (≈ 1.97 µM) | 512 µg/mL (≈ 1350 µM) | 512 µg/mL (≈ 1350 µM) | Activity [28]: inactive
